From ChEMBL document CHEMBL3085721, “Nonhydrolyzable ATP analogues as selective inhibitors of human NPP1: a combined computational/experimental study” (J Med Chem, 2013) come the findings set out here.

In this test the target is T1, Ectonucleotide pyrophosphatase/phosphodiesterase family member 3 (Homo sapiens) (UniProt O14638).
T1 sequence (whole entry): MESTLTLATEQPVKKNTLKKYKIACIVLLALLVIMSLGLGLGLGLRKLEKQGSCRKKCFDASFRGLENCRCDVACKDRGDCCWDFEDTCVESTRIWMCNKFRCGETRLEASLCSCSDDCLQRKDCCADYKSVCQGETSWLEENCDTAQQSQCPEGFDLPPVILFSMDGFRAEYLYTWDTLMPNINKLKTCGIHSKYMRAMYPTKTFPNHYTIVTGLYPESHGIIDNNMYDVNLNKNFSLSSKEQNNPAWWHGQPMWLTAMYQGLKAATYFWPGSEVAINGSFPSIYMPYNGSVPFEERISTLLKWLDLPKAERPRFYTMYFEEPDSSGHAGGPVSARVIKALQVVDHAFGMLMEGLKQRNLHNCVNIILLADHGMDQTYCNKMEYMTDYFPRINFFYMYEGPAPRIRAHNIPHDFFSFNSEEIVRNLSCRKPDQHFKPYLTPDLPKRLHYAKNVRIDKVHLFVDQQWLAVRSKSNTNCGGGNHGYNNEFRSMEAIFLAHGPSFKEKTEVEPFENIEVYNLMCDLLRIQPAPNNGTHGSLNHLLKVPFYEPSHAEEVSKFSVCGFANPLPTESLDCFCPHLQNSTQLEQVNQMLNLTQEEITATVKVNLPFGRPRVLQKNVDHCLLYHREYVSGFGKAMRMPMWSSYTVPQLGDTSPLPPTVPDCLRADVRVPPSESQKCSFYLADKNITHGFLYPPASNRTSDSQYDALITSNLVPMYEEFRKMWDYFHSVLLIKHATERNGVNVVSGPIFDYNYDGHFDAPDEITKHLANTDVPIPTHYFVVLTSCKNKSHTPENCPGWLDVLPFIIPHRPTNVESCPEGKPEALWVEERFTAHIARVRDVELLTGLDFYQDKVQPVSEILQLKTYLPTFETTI
Briefly: Inhibition of human NPP3 expressed in COS7 cells assessed as production of p-nitrophenol using pnp-TMP as the substrate preincubated at 100 uM for 3 mins before substrate addition measured after 15 mins […]. The test is classed as cell-based. Particulars: COS-7. An outline of the steps:
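Crude extracts of COS-7 cells transiently transfected with human NPP1 or NPP3, preincubated 3 min at 37 °C in 1 mM CaCl2, 140 mM NaCl, 5 mM KCl, 50 mM Tris pH 8.5 with analogue at 100 μM. Reaction started with 100 μM pnp-TMP; p-nitrophenol at 410 nm after 15 min. Activity without analogue set as 100%. Mean ± SD of 3−6 experiments in triplicate.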

For `B[P@@](=O)(OC[C@H]1O[C@@H](n2cnc3c(N)nc(SC)nc32)[C@H](O)[C@@H]1O)OP(=O)(O)C(F)(F)P(=O)(O)O`, the inhibition (in general, the share of the control response that was lost under treatment) came out at 50%.

For the compound `CSc1nc(N)c2ncn([C@@H]3O[C@H](COP(=O)(O)C(F)(F)P(=O)(O)O)[C@@H](O)[C@H]3O)c2n1`, the inhibition stood at 50%.
